# Reference: the M2OR odorant receptor database
# Substitutions are numbered along the chain they refer to.
# Assays:
# Settings in all cases: stereoisomer not certain
# [1] = target: T1, OR5M3 (Homo sapiens) (UniProt Q8NGP4)
# T1 sequence (whole entry): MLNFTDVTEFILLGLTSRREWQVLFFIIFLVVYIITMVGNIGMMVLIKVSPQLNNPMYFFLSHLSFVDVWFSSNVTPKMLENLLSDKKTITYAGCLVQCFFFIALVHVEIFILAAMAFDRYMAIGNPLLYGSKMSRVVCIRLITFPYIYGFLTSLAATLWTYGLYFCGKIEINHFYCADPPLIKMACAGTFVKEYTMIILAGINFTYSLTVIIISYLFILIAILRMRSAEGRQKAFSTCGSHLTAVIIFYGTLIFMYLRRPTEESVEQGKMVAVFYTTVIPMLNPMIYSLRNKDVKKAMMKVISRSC
# Method in brief: (§1)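 Values were gathered from published papers (main text and supplementary material), with extra details requested from the original authors when needed, and checked for typos and inconsistencies. Each receptor–molecule pair is called responsive (active) if the original authors judged the measured signal statistically different from baseline, and non-responsive (inactive) otherwise. Assay methods varied by source, often transient mammalian cell-line luciferase assays. Recorded details include cell line, G-protein, co-transfected protein and tags.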
# [2] = target: T2, OR5K3 (Homo sapiens) (UniProt A6NET4)
# T2 sequence (whole entry): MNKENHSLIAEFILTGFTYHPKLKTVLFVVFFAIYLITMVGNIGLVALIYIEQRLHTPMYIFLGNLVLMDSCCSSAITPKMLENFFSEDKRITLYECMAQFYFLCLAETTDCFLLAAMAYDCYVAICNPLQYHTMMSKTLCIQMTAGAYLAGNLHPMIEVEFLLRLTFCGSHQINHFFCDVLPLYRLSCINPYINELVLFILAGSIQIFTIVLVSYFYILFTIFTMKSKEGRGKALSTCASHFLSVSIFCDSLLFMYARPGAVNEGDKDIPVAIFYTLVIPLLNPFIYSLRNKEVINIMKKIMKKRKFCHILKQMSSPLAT
# Method in brief: as §1
# [3] = target: T3, OR5K4 (Homo sapiens) (UniProt A6NMS3)
# T3 sequence (whole entry): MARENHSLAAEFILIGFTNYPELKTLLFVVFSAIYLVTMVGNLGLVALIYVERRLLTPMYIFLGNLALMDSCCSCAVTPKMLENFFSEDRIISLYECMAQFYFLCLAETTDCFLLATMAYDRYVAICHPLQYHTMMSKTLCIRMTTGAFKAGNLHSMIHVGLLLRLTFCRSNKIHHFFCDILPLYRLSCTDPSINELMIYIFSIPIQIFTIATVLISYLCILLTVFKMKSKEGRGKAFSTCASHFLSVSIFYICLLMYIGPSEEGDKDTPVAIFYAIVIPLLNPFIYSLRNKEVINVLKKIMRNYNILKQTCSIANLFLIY
# Method in brief: as §1
# [4] = target: T4, OR5L1 (Homo sapiens) (UniProt Q8NGL2)
# T4 sequence (whole entry): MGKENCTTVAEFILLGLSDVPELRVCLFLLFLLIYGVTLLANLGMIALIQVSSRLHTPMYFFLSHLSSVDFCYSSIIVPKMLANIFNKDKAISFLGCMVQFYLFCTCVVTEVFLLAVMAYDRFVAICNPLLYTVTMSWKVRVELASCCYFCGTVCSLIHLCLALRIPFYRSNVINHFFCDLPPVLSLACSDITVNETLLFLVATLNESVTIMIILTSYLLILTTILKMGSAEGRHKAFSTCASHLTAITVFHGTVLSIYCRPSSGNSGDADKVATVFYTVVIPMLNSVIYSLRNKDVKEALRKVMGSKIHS
# Method in brief: as §1
# [5] = target: T5, OR5L2 (Homo sapiens) (UniProt Q8NGL0)
# T5 sequence (whole entry): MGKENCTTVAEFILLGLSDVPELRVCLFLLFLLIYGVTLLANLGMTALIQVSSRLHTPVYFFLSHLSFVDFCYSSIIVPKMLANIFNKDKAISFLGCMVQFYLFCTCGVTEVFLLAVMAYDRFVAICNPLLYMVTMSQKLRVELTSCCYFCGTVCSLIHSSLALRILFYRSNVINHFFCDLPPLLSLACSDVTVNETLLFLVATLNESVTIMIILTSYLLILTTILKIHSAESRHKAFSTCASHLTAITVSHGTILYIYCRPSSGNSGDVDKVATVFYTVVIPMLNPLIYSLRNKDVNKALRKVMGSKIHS
# Method in brief: as §1
# [6] = target: T6, OR5M1 (Homo sapiens) (UniProt Q8NGP8)
# T6 sequence (whole entry): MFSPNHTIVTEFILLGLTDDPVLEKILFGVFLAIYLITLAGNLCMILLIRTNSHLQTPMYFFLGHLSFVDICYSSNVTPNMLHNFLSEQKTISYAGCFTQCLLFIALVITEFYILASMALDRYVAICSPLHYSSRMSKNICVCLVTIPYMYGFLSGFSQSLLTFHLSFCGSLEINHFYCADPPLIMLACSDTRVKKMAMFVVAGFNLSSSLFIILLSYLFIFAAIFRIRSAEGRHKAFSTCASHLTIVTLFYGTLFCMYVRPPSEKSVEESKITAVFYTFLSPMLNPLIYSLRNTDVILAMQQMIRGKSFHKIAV
# Method in brief: as §1
# [7] = system: T7, OR5M1 T295R M301I
# T7 sequence (whole entry): T6 sequence (whole entry) with T295R, M301I
# Method in brief: as §1
# [8] = target: T8, OR5M10 (Homo sapiens) (UniProt Q6IEU7)
# T8 sequence (whole entry): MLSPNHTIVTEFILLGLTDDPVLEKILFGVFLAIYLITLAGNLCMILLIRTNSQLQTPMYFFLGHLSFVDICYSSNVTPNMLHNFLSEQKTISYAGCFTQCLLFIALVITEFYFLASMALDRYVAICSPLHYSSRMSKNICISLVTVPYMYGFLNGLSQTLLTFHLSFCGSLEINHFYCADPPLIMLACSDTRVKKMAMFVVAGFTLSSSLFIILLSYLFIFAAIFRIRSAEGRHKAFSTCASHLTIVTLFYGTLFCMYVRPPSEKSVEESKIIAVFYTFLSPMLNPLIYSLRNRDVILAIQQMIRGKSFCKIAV
# Method in brief: as §1
# [9] = target: T9, OR5M11 (Homo sapiens) (UniProt Q96RB7)
# T9 sequence (whole entry): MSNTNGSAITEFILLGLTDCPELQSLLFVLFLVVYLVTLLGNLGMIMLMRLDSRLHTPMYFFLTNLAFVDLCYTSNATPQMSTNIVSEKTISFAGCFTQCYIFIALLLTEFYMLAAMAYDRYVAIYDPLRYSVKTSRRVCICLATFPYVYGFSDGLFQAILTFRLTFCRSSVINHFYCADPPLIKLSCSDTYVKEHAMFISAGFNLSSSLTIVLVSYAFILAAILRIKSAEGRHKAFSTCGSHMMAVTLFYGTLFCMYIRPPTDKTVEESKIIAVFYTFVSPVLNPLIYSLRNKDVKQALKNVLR
# Method in brief: as §1
# [10] = system: T10, OR5M3 N3Y A156T
# T10 sequence (whole entry): T1 sequence (whole entry) with N3Y, A156T
# Method in brief: as §1
# [11] = target: T11, OR5M8 (Homo sapiens) (UniProt Q8NGP6)
# T11 sequence (whole entry): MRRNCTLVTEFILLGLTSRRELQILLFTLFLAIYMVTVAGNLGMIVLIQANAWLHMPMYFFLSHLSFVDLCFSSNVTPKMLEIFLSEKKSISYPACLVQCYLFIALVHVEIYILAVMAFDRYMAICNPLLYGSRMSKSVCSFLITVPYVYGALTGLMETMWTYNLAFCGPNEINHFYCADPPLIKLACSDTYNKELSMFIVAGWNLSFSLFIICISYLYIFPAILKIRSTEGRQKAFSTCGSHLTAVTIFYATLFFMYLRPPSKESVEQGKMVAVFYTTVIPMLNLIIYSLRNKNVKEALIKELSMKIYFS
# Method in brief: as §1
# [12] = target: T12, OR5M9 (Homo sapiens) (UniProt Q8NGP3)
# T12 sequence (whole entry): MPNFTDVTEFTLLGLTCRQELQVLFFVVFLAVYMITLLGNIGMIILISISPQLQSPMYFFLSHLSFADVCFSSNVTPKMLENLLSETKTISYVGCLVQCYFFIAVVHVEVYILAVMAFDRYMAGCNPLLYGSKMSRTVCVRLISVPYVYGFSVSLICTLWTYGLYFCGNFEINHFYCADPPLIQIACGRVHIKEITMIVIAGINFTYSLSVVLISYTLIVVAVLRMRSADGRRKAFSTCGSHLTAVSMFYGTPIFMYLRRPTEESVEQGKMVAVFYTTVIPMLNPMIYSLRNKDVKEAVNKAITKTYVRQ
# Method in brief: as §1
# [13] = system: T13, OR5MA L2F C311H
# T13 sequence (whole entry): T8 sequence (whole entry) with L2F, C311H
# Method in brief: as §1
# [14] = system: T14, OR5MA L2F Q54H C311H
# T14 sequence (whole entry): T8 sequence (whole entry) with L2F, Q54H, C311H
# Method in brief: as §1
# [15] = target: T15, OR5P2 (Homo sapiens) (UniProt Q8WZ92)
# T15 sequence (whole entry): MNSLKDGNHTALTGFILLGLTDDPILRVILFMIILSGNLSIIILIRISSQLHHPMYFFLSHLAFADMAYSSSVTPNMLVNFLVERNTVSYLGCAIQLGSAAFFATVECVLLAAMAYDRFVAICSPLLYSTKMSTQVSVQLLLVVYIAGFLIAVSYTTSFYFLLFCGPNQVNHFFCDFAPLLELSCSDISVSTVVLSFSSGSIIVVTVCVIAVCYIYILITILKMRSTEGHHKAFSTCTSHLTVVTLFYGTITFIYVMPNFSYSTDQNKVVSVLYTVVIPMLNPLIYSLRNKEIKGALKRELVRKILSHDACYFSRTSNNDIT
# Method in brief: as §1
# [16] = target: T16, OR5P3 (Homo sapiens) (UniProt Q8WZ94)
# T16 sequence (whole entry): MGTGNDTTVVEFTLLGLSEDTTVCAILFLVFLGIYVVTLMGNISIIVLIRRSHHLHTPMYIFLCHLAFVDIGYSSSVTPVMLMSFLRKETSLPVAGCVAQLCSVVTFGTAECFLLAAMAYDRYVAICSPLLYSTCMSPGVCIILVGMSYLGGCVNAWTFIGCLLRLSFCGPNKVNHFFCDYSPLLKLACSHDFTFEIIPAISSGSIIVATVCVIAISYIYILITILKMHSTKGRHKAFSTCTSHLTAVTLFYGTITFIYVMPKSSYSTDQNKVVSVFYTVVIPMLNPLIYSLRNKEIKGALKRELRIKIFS
# Method in brief: as §1
# [17] = system: T17, OR5P3 L301R
# T17 sequence (whole entry): T16 sequence (whole entry) with L301R
# Method in brief: as §1
# [18] = system: T18, OR5R1 C122R S128G F184L
# T18 sequence (whole entry): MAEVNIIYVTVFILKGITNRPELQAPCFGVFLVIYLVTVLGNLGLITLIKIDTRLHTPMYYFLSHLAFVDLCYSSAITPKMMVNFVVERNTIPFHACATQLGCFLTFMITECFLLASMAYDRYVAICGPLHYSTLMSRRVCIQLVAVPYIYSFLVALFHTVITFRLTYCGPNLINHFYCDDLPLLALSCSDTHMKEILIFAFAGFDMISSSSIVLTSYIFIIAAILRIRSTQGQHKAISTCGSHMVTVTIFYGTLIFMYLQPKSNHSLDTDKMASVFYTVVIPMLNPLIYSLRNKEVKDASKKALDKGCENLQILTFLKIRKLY
# Method in brief: as §1
# [19] = target: T19, OR5T1 (Homo sapiens) (UniProt Q8NG75)
# T19 sequence (whole entry): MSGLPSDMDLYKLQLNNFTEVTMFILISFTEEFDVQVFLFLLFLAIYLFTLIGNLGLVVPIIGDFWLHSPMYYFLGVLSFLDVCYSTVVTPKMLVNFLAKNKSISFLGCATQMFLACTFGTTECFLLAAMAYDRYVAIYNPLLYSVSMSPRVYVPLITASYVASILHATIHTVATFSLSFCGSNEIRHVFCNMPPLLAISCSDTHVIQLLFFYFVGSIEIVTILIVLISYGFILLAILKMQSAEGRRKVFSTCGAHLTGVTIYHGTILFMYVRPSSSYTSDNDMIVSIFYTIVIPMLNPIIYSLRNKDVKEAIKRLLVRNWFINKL
# Method in brief: as §1
# [20] = target: T20, OR5T2 (Homo sapiens) (UniProt Q8NGG2)
# T20 sequence (whole entry): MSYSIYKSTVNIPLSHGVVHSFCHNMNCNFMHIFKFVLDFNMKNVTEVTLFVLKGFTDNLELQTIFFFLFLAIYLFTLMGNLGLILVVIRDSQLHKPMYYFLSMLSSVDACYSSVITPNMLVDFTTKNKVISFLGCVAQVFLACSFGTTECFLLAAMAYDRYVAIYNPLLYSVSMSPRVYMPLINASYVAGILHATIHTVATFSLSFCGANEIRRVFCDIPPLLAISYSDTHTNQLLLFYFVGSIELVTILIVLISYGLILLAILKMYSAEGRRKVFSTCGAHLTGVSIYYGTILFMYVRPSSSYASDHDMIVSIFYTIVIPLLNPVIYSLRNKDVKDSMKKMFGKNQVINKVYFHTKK
# Method in brief: as §1
compound,measurement,setting,value
Cc1cccc(O)c1,odorant receptor agonist call,[1],inactive
CCC1OC(C)=C(O)C1=O (stereo unspecified),odorant receptor agonist call,[2],inactive
same,odorant receptor agonist call,[3],inactive
same,odorant receptor agonist call,[4],inactive
same,odorant receptor agonist call,[5],inactive
same,odorant receptor agonist call,[6],inactive
same,odorant receptor agonist call,[7],inactive
same,odorant receptor agonist call,[8],inactive
same,odorant receptor agonist call,[9],inactive
same,odorant receptor agonist call,[1],active
same,odorant receptor agonist call,[10],inactive
same,odorant receptor agonist call,[11],inactive
same,odorant receptor agonist call,[12],inactive
same,odorant receptor agonist call,[13],inactive
same,odorant receptor agonist call,[14],inactive
same,odorant receptor agonist call,[15],inactive
same,odorant receptor agonist call,[16],inactive
same,odorant receptor agonist call,[17],inactive
same,odorant receptor agonist call,[18],inactive
same,odorant receptor agonist call,[19],inactive
same,odorant receptor agonist call,[20],inactive
CCc1nccnc1C(C)=O,odorant receptor agonist call,[2],inactive
same,odorant receptor agonist call,[3],inactive
CCC(S)C(C)CO (stereo unspecified),odorant receptor agonist call,[2],inactive
same,odorant receptor agonist call,[3],inactive
same,odorant receptor agonist call,[4],inactive
same,odorant receptor agonist call,[5],inactive
same,odorant receptor agonist call,[6],inactive
same,odorant receptor agonist call,[8],inactive
same,odorant receptor agonist call,[9],inactive
same,odorant receptor agonist call,[1],inactive
same,odorant receptor agonist call,[11],inactive
same,odorant receptor agonist call,[12],inactive
same,odorant receptor agonist call,[15],inactive
same,odorant receptor agonist call,[16],inactive
same,odorant receptor agonist call,[19],inactive
same,odorant receptor agonist call,[20],inactive
CCc1nccnc1OC,odorant receptor agonist call,[2],inactive
same,odorant receptor agonist call,[3],inactive
CCC(C)C=O (stereo unspecified),odorant receptor agonist call,[1],inactive
CSCCCO,odorant receptor agonist call,[1],inactive
